Measured values: ChEMBL document CHEMBL3352012, “Synthesis and evaluation of novel podophyllotoxin derivatives as potential antitumor agents” (Eur J Med Chem, 2014)
The source made the active and inactive calls. No cut-off for these calls is given here.

Columns and labels:
K562/A02 [1] = assay: Induction of apoptosis in human K562/A02 cells assessed as induction of large cells formation at 6 uM after 48 hrs by Hoechst-33342 staining based fluorescence microscopy; assay type: functional, cell-based
In short: (§1)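 K562/A02 cells treated 48 h at 3, 6 or 12 concentration levels alongside untreated control and 6 etoposide; nuclei stained with Hoechst 33342 and viewed by fluorescence microscopy at 400× for chromatin condensation, nuclear fragmentation and other apoptotic morphology.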

K562/A02 [2] = assay: Induction of apoptosis in human K562/A02 cells assessed as viable cells level at 6 uM after 48 hrs by Annexin V-FITC and propidium iodide double staining based flow cytometry (reference value: 90.7%); assay type: functional
[3] = Reduction in MDR1 mRNA expression in human K562/A02 cells at 6 uM incubated for 48 hrs by RT-PCR method relative to untreated control; assay type: functional, cell-based
In short: (§2)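 K562 and K562/A02 cells seeded 1 × 10⁵/well in 10% FCS/RPMI-1640; compound added 24 h later, then cultured another 48 h. Total RNA extracted with Trizol, checked at 260/280 nm, reverse transcribed; MDR-1 (157 bp) and β-actin (540 bp) amplified, products run on agarose gel, stained, MDR-1 normalised to β-actin against untreated control.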

K562/A02 [4] = assay: Induction of apoptosis in human K562/A02 cells assessed as induction of nuclear fragmentation at 12 uM after 48 hrs by Hoechst-33342 staining based fluorescence microscopy; assay type: functional, cell-based; in short: as §1
K562 [5] = assay: Resistance index, ratio of IC50 for human K562/A02 cells to IC50 for human K562 cells; assay type: functional
[6] = Reduction in MDR1 mRNA expression in human K562/A02 cells incubated for 48 hrs by RT-PCR method; assay type: functional, cell-based; in short: as §2
K562/A02 [7] = assay: Induction of apoptosis in human K562/A02 cells assessed as necrotic cells level at 3 uM after 48 hrs by Annexin V-FITC and propidium iodide double staining based flow cytometry (reference value: 1.53%); assay type: functional
K562/A02 [8] = assay: Induction of apoptosis in human K562/A02 cells at 12 uM after 48 hrs by Annexin V-FITC and propidium iodide double staining based flow cytometry (reference value: 7.9 +/- 1.34%); assay type: functional
[9] = Reduction in MDR1 mRNA expression in human K562/A02 cells assessed as MDR1 mRNA levels at 12 uM incubated for 48 hrs by RT-PCR method (reference value: 100%); assay type: functional, cell-based; set-up: scale not given: the % may be the effect or the level left; in short: as §2
K562/A02 [10] = assay: Induction of apoptosis in human K562/A02 cells assessed as early apoptotic cells level at 6 uM after 48 hrs by Annexin V-FITC and propidium iodide double staining based flow cytometry (reference value: 6.23%); assay type: functional
K562/A02 [11] = assay: Induction of apoptosis in human K562/A02 cells assessed as necrotic cells level at 12 uM after 48 hrs by Annexin V-FITC and propidium iodide double staining based flow cytometry (reference value: 1.53%); assay type: functional
K562/A02 [12] = assay: Induction of apoptosis in human K562/A02 cells assessed as early apoptotic cells level at 12 uM after 48 hrs by Annexin V-FITC and propidium iodide double staining based flow cytometry (reference value: 6.23%); assay type: functional
K562/A02 [13] = assay: Induction of apoptosis in human K562/A02 cells assessed as late apoptotic cells level at 3 uM after 48 hrs by Annexin V-FITC and propidium iodide double staining based flow cytometry (reference value: 1.58%); assay type: functional
K562/A02 [14] = assay: Induction of apoptosis in human K562/A02 cells assessed as late apoptotic cells level at 12 uM after 48 hrs by Annexin V-FITC and propidium iodide double staining based flow cytometry (reference value: 1.58%); assay type: functional
K562/A02 [15] = assay: Induction of apoptosis in human K562/A02 cells assessed as early apoptotic cells level at 3 uM after 48 hrs by Annexin V-FITC and propidium iodide double staining based flow cytometry (reference value: 6.23%); assay type: functional
K562/A02 [16] = assay: Induction of apoptosis in human K562/A02 cells assessed as induction of cell shrinkage and detachment at 12 uM after 48 hrs by Hoechst-33342 staining based fluorescence microscopy; assay type: functional; in short: as §1
K562/A02 [17] = assay: Induction of apoptosis in human K562/A02 cells assessed as viable cells level at 3 uM after 48 hrs by Annexin V-FITC and propidium iodide double staining based flow cytometry (reference value: 90.7%); assay type: functional
K562/A02 [18] = assay: Induction of apoptosis in human K562/A02 cells assessed as induction of multinucleation at 6 uM after 48 hrs by Hoechst-33342 staining based fluorescence microscopy; assay type: functional, cell-based; in short: as §1
K562/A02 [19] = assay: Induction of apoptosis in human K562/A02 cells assessed as late apoptotic cells level at 6 uM after 48 hrs by Annexin V-FITC and propidium iodide double staining based flow cytometry (reference value: 1.58%); assay type: functional
K562 [20] = assay: Cytotoxicity against human K562 cells after 48 hrs by MTT assay; assay type: functional, cell-based
In short: (§3)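 Cells kept in RPMI-1640 with 10% FBS, 2 mmol/L glutamine, penicillin and streptomycin at 37 °C, 5% CO2. Seeded at 5 × 10³ cells/well and left 24 h to attach, then exposed to compounds or etoposide reference for 48 h. MTT (5 mg/mL) added for 4 h at 37 °C, supernatant removed, formazan dissolved in DMSO, absorbance read at 490 nm.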

[21] = Reduction in MDR1 mRNA expression in human K562/A02 cells at 6 uM incubated for 48 hrs by RT-PCR method; assay type: functional, cell-based; in short: as §2
K562/A02 [22] = assay: Induction of apoptosis in human K562/A02 cells assessed as induction of membrane blebbing at 12 uM after 48 hrs by Hoechst-33342 staining based fluorescence microscopy; assay type: functional, cell-based; in short: as §1
K562/A02 [23] = assay: Induction of apoptosis in human K562/A02 cells assessed as induction of large cytoplasmic vacuoles at 6 uM after 48 hrs by Hoechst-33342 staining based fluorescence microscopy; assay type: functional, cell-based; in short: as §1
K562/A02 [24] = assay: Induction of apoptosis in human K562/A02 cells assessed as necrotic cells level at 6 uM after 48 hrs by Annexin V-FITC and propidium iodide double staining based flow cytometry (reference value: 1.53%); assay type: functional
K562/A02 [25] = assay: Induction of apoptosis in human K562/A02 cells assessed as viable cells level at 12 uM after 48 hrs by Annexin V-FITC and propidium iodide double staining based flow cytometry (reference value: 90.7%); assay type: functional
HeLa = assay: Cytotoxicity against human HeLa cells after 48 hrs by MTT assay; assay type: functional, cell-based; in short: as §3
K562/A02 [26] = assay: (§4) Cytotoxicity against human K562/A02 cells after 48 hrs by MTT assay; assay type: functional, cell-based; in short: as §3
[27] = as §4; assay type: functional, cell-based; settings: K562/A02, 48 h; in short: as §3
K562/A02 [28] = assay: Induction of apoptosis in human K562/A02 cells assessed as induction of abnormal mitotic figures at 6 uM after 48 hrs by Hoechst-33342 staining based fluorescence microscopy; assay type: functional, cell-based; in short: as §1
K562/A02 [29] = assay: Induction of apoptosis in human K562/A02 cells assessed as induction of chromatin condensation at 12 uM after 48 hrs by Hoechst-33342 staining based fluorescence microscopy; assay type: functional, cell-based; in short: as §1

SMILES: COc1cc([C@@H]2c3cc4c(cc3[C@@H](NCc3ccc([N+](=O)[O-])o3)[C@H]3COC(=O)[C@H]23)OCO4)cc(OC)c1OC
- Activity (K562/A02 [1]): Active
- Activity (K562/A02 [2]): 46.4%
- inhibition [3]: 70%
- Activity (K562/A02 [4]): Active
- Ratio IC50 (K562 [5]): 0.905
- inhibition [6]: Dose-dependent effect
- Activity (K562/A02 [7]): 3.9%
- Activity (K562/A02 [8]): 65.35%
- Activity [9]: 31.2%
- Activity (K562/A02 [10]): 28.2%
- Activity (K562/A02 [11]): 1.09%
- Activity (K562/A02 [12]): 56.3%
- Activity (K562/A02 [13]): 4.02%
- Activity (K562/A02 [14]): 8.05%
- Activity (K562/A02 [15]): 14.8%
- Activity (K562/A02 [16]): Active
- Activity (K562/A02 [17]): 77.3%
- Activity (K562/A02 [18]): Active
- Activity (K562/A02 [19]): 11.9%
- growth inhibition (GI) (K562 [20]): Dose-dependent effect
- IC50 (K562 [20]; K562, 48 h): 5.99 µM
- MDR1 mRNA reduction (qualitative) [21]: Active
- Activity (K562/A02 [22]): Active
- Activity (K562/A02 [23]): Active
- Activity (K562/A02 [24]): 13.5%
- Activity (K562/A02 [25]): 34.5%
- IC50 (HeLa): 7.55 µM
- growth inhibition (GI) (K562/A02 [26]): Dose-dependent effect
- IC50 [27]: 5.42 µM
- Activity (K562/A02 [28]): Active
- Activity (K562/A02 [29]): Active
